Source: PubChem BioAssay (several laboratories)
Only some compounds are listed: those with a hit (about 1.6% of all), similar ones and a draw of the others.
PAD4 inh: human PAD4 inhibitors, primary screen, biochemical, fluorescence polarization, 1536-well format; Protein-arginine deiminase type-4 (Homo sapiens), Q9UM07; inhibition, % at 6.36 µM; recombinant PAD4, RCA probe fluorescence polarization; 0.41% of 330,000 active;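 active = percent inhibition above a cutoff equal to the mean of all tested compounds plus 3 SD, cut at about 15% in these data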;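 note: 0% = PAD4 with RCA probe and DMSO and 100% = probe without PAD4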
GSTO1 counter: inhibitors of recombinant GSTO1, primary screen, counter-screen for RBBP9 inhibitor project, biochemical, fluorescence polarization; inhibition, % at 5.96 µM; AID 1974, 2009; Glutathione S-transferase omega-1 (Homo sapiens), P78417; 1.1% of 300,000 active; activity-based probe fluorescence polarization;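 active = inhibition above the campaign mean inhibition plus 3 SD, cut at about 35% in these data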;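 note: 0% = GSTO1-1 with DMSO and 100% = wells lacking GSTO1-1 enzyme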
Apaf1 inhib: inhibitors of human Apaf-1 apoptosome, primary screen, biochemical, DEVD-Rh110 fluorescence, uHTS | reconstituted apoptosome caspase-3 activity | Apoptotic protease-activating factor 1 (Homo sapiens), O14727 | inhibition, % at 20 µM | 0.71% of 330,000 active; active = inhibition of at least 40% at 20 µM;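 note: plate controls were DMSO wells for no effect and DEVD-CHO caspase inhibitor wells for full effect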
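Material: reconstituted apoptosome with Apaf-1, cytochrome c, caspase-9, procaspase-3, dATP / Buffer or medium: pH 7.5 Hepes buffer with CHAPS, BSA, DTT / Also added: cytochrome c with DEVD-Rh110 / Schedule: compound with Apaf-1, dATP, procaspase-3 30 min, then 50 min reaction, room temperature / Technique: rhodamine 110 fluorescence at Ex 480/Em 540 nm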
UBC9 SUMO inh: inhibitors of in vitro SUMOylation cascade, primary screen, biochemical, HTRF, uHTS | SUMO-conjugating enzyme UBC9 (Homo sapiens), P63279 | HTRF SUMOylation assay, SAE1/SAE2 + UBC9 | inhibition, % at 35 µM | 0.36% of 290,000 active | AID 2006, 2009; in the data active = inhibition above about 50%, passing the limit was not always enough
TDP2 absorb: human TDP2 enzyme inhibitors, primary screen, biochemical, epi absorbance, recombinant enzyme. Tyrosyl-DNA phosphodiesterase 2 (Homo sapiens), O95551. T5PNP hydrolysis, p-nitrophenol absorbance 415 nm. inhibition, % at 12.8 µM. 0.34% of 370,000 active. AID 720702, 2013;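 active = inhibition above the mean of all tested compounds plus 3 SD, set per campaign, cut at about 25% in these data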;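 note: 0% = DMSO with enzyme and 100% = buffer with substrate but no TDP2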
Target sequence (O95551 whole entry, looked up): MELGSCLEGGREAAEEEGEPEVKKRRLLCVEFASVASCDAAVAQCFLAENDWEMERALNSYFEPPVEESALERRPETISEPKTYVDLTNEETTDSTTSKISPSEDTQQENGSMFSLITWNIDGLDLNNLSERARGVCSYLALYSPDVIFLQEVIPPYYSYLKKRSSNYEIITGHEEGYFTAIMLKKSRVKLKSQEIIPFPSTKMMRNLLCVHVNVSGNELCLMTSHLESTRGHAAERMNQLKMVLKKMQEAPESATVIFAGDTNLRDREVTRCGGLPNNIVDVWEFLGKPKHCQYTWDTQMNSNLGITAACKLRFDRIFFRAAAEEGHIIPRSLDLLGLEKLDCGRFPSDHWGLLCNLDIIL
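Test system: Human TDP2 enzyme | Reagent: 5 mM T5PNP | Compound dosing: 12.8 µM single point, 1% DMSO | Incubation: Enzyme reaction with compound for 2 h at 37 °C | Technique: p-Nitrophenol epi absorbance | Read-out: % inhibition relative to enzyme-containing and enzyme-free wells | Benchmarks: High control without enzyme, low control DMSO plus TDP2 | Replicates: Singlicate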
JMJD2C inh: inhibitors of GASC-1 histone demethylase, primary screen, biochemical, fluorescence, DELFIA europium. Lysine-specific demethylase 4C (Homo sapiens), Q9H3R0. GST-JMJD2C(1-420) H3K9me3 demethylation. inhibition, % at 2.35 µM. 0.069% of 330,000 active. AID 2099, 2009;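 active = more than half of a compound's replicate wells show inhibition beyond 50%, single wells judged on their own value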;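 note: signal counts dimethyl H3K9 product captured on neutravidin plate; 0% = median of DMSO wells and 100% = 0.3 times that DMSO median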
Target sequence (Q9H3R0 1-420 limits assumed): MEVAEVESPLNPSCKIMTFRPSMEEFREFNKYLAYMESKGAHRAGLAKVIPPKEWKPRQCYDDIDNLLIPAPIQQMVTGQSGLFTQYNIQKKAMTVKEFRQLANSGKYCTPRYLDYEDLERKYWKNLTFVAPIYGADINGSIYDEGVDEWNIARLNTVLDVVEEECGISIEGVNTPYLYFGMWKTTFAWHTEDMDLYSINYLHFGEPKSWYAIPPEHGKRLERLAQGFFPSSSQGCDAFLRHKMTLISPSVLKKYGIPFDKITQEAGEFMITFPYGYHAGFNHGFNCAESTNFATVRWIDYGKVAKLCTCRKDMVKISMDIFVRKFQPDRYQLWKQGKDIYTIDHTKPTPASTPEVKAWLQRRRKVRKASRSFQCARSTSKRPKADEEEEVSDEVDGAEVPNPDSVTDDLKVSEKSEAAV
Starred values were filed as active, the others as inactive; x = no result given.

SMILES | PAD4 inh | GSTO1 counter | Apaf1 inhib | UBC9 SUMO inh | TDP2 absorb | JMJD2C inh
Cc1ccsc1C=C1C(=O)c2ccccc2C1=O | -6.1 | 37.5* | 3.0 | 17.5 | 2.0 | 1.4
C[C@H]1[C@@H](OC(=O)NCc2cccc(C(F)(F)F)c2)CC[C@@]23CCCN2C(=O)CCC[C@@H]13 | x | x | x | x | 0.9 | x
Cc1cnn(C(=O)c2ccccc2Br)c1 | -2.0 | 1.1 | -10.8 | 25.1 | -20.5 | 85.5*
Cc1cc(/C=C2/C(=O)N(C)C(=S)N2C)c(C)n1C1CC1 | -1.9 | 1.0 | 1.8 | 11.3 | -8.7 | -9.0
CC(C)N(C(=O)Nc1ccc2nccnc2c1)C(C)C | -20.7 | 11.3 | 35.2 | 93.5* | -13.0 | -10.7
O=S(=O)(c1ccccc1F)N1CCC(c2nc3ccccc3o2)CC1 | x | x | x | x | -5.6 | x
COC(=O)CCCC1=CC2=CC(=O)C(C)(OC(=O)c3cccs3)C(=O)C2=CN1CCCCO (stereo not drawn) | -7.9 | 25.2 | 38.5 | 0.7 | 9.0 | 1.3
OC1(c2cccc(F)c2)CCN(Cc2ccncc2)CC1 | 2.9 | 12.0 | -4.1 | 13.8 | -3.5 | 68.7*
O=C(CNc1cccc2ccccc12)N/N=C/C=C/c1ccco1 | -5.9 | 13.3 | 18.1 | 97.5* | 4.7 | -9.5
CC(C)C[C@@H]1COc2cc(N3CCCC3)ccc2S(=O)(=O)N1C | x | x | x | x | 3.3 | x
Cc1ccc(-c2cc(-c3ccco3)c3c(N)c(C(=O)NN)oc3n2)cc1 | 4.1 | 29.0 | 29.6 | 55.4* | 9.5 | -15.9
CCc1cc2c(nc1CC)CCN(CC/C(C)=N/OC[C@H]1O[C@H](c3ccccc3)C=C[C@@H]1Oc1ccc(OC)cc1)C2 | x | x | 43.4* | 12.2 | x | -15.8
COc1ccc(CNC(=S)OC2CCC23CCC(c2ccccc2)CC3)cc1 (stereo not drawn) | x | x | x | x | -7.2 | x
O=C(Cn1c(=O)c2cccn2c2cccnc21)NCCCN1CCN(c2ccccc2)CC1 | x | x | x | x | -4.8 | x
O=C(NCc1ccncc1)C1CCN(S(=O)(=O)Cc2ccccc2)CC1 | 2.1 | 6.7 | -3.6 | 10.9 | 3.4 | -6.7
CCC(=O)Nc1c(C#N)c2nc3ccccc3nc2n1C1CCCCC1 | -4.2 | 17.8 | -9.3 | -5.5 | 7.1 | -2.9
COC(=O)C1=C(C)N(Cc2ccc(C(F)(F)F)cc2)C(=NCc2ccccc2)NC1c1cccc(F)c1 (stereo not drawn) | x | x | x | x | -9.4 | x
Cc1cc(NCCO)c2cc(O)ccc2n1 | -4.7 | -1.9 | -8.3 | 56.8* | 1.2 | -9.7
Cc1ccc(S(=O)(=O)CNC(=S)c2cccc(Cl)c2)cc1 | 1.8 | 37.5* | 11.3 | 6.3 | -16.3 | -11.7
CC(C)(C)c1ccc(C2C(C#N)=C(N)Oc3n[nH]c(-c4cccnc4)c32)cc1 (stereo not drawn) | -13.0 | -7.8 | 7.4 | 25.9 | 36.4* | -0.2
Cc1cccc(-c2cccc3c4c([nH]c23)[C@@H]2C[C@H](N(C)C(=O)Nc3ccccc3C)[C@H]([C@H](C)O)C(=O)N2CC4)c1 | x | x | x | x | 1.8 | x
COc1ccc2cc(Br)ccc2c1CC(=O)NCCCN1CCOCC1 | -3.6 | 8.1 | 6.4 | x | 7.8 | 56.6*
CC1(N2CCOCC2)C(=O)c2ccccc2C1=O | -0.5 | 0.8 | 0.4 | -8.0 | 3.6 | -37.9
Nc1ccc(O)cc1 | 52.0* | 97.8* | x | x | x | -26.5
CC(=O)c1c(C)[nH]c(C(=O)Nc2ccccc2C)c1C | x | x | x | x | 5.8 | x
SMILES | PAD4 inh | GSTO1 counter | Apaf1 inhib | UBC9 SUMO inh | TDP2 absorb | JMJD2C inh
CC(C)C[C@H](NC(C)(C)C(=O)NC1CCCCC1)C(=O)NCC(c1ccccc1)c1ccccc1 | x | x | x | x | -3.3 | x
CC(=O)Nc1ccc(S(=O)(=O)Nc2nc3ccccc3nc2Nc2ccc3ccccc3c2)cc1 | -4.4 | -10.6 | 25.8 | 54.7* | 5.9 | 12.7
COc1ccc(CCN2CCC(Nc3nc4ccccc4n3Cc3ccc(F)cc3)CC2)cc1 | -2.7 | 3.1 | 55.5* | 5.6 | -0.2 | -23.2
CC(=O)N1c2c(cc(Br)cc2S(=O)(=O)NCc2ccc3c(c2)OCO3)CC1C (stereo not drawn) | 4.6 | 9.6 | 2.3 | 92.4* | -21.9 | 2.5
Cc1ccc(CNC(=O)c2ccccc2NC(=O)CSc2nnnn2C)cc1 | -2.5 | 37.0* | 2.7 | 6.2 | 9.6 | 10.5
CCSCCC(NC1=CC(=O)CC(C)(C)C1)C(=O)O (stereo not drawn) | -0.4 | -3.2 | 48.7* | 4.9 | 0.8 | -12.9
COCCNC(=O)/C(C#N)=C/C=C/c1ccccc1[N+](=O)[O-] | -0.8 | 43.8* | 6.3 | -14.3 | 11.4 | 2.5
CC(NS(=O)(=O)c1ccccc1)C(c1cccs1)N1CCN(c2ccccc2)CC1 (stereo not drawn) | 0.5 | 4.8 | 11.4 | -2.9 | 8.5 | -3.4
CC(=O)C1=C(c2ccccc2)OC(N)=C(C#N)C1c1ccccc1F (stereo not drawn) | -0.7 | 3.4 | 5.0 | -7.3 | 7.2 | 2.5
COc1cc(/C=C2\CCc3c2nc2ccccc2c3C(=O)O)cc(OC)c1OC | 3.5 | 35.1* | 1.9 | 54.2* | 2.7 | -0.2
COCCCNC(=O)/C=C/c1ccc(Cl)cc1Cl | 3.5 | -5.9 | 18.2 | -11.0 | 8.3 | -7.5
Cc1ccc(-n2c(Cc3cccs3)nnc2SCC(=O)Nc2cccc3ccccc23)cc1 | x | x | x | x | -21.6 | x
C/C(=N\NC(=O)c1cc2ccccc2cc1O)c1cc2ccccc2o1 | -8.3 | -0.1 | 17.8 | 55.7* | -12.3 | 1.8
COc1ccc(/C=C2\SC(=O)N(CC(=O)NNC(=O)c3ccccc3O)C2=O)cc1OC | 2.3 | 38.0* | 11.9 | 14.2 | 1.3 | 6.2
CC1(C)C(/C=C/C=C/C=C/C=C2\N(CCCCS(=O)(=O)O)c3ccc4ccccc4c3C2(C)C)=[N+](CCCCS(=O)(=O)[O-])c2ccc3ccccc3c21 | -35.0 | 41.2* | 20.7 | x | x | x
O=C(c1cccnc1)N1N=C(C2CC2)CC1(O)C(F)(F)F (stereo not drawn) | -11.2 | -0.9 | -13.1 | 6.6 | 9.3 | 4.1
Cc1cccc(C)c1NC(=S)NN(Cc1ccccc1)c1ccccc1 | 8.2 | -2.2 | 9.1 | 4.3 | 1.2 | 71.7*
